The assay concerns the target T1, Polyunsaturated fatty acid lipoxygenase ALOX15 (Homo sapiens) (UniProt P16050).
T1 sequence (whole entry): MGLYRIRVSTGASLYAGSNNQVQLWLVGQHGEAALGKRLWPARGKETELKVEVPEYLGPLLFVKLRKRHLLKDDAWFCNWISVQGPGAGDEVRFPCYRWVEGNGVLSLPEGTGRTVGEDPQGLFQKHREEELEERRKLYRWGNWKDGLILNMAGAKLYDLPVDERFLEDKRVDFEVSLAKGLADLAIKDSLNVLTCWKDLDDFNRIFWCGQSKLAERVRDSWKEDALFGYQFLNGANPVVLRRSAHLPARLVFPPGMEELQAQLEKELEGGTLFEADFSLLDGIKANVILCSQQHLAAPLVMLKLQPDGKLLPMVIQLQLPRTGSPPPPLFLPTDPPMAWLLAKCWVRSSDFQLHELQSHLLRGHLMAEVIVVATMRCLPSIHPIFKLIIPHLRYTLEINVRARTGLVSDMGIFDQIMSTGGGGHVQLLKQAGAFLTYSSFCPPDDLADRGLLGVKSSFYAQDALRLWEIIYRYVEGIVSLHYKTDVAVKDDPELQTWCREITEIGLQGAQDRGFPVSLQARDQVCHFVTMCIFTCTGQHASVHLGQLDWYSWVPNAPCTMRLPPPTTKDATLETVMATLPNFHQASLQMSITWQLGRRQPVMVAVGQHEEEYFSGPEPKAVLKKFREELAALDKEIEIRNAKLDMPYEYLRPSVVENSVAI
Description: Inhibition of recombinant human 15-LOX-1 expressed in Escherichia coli BL21(DE3) assessed as residual activity at 50 uM using linoleic acid as substrate preincubated for 10 mins followed by substrate addition. The essentials:
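h-15-LOX-1 (1:100 enzyme stock, 1:400 final) preincubated 10 min at room temperature with inhibitor in 25 mM HEPES pH 7.4, then linoleic acid added to 25 µM final (inhibitor 50 µM final). 13(S)-HpODE formation read as A234 over time, rate taken from linear part within first 16 min; no-inhibitor = 100%, no-enzyme = 0%. Triplicate.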

Structures are written as SMILES.

As to `COc1ccc(C(=O)c2[nH]c(N)c(C(=O)NCCc3c[nH]c4ccccc34)c2-c2ccc(Cl)cc2)cc1`, the Activity was 68.1%.

For `Nc1[nH]c(C(=O)c2ccccc2)c(-c2ccc(Cl)cc2)c1C(=O)NCCc1c[nH]c2ccccc12`, the Activity came out at 84.7%.

For the compound `Nc1[nH]c(C(=O)c2ccccc2)c(-c2ccc3c(c2)OCO3)c1C(=O)NCCc1c[nH]c2ccccc12`, the Activity amounted to 62.7%.

As for `Nc1[nH]c(C(=O)c2ccccc2)c(-c2ccccc2C(F)(F)F)c1C(=O)NCCc1cccs1`, the Activity was 91.5%.

In the case of `Nc1[nH]c(C(=O)c2ccc(Br)cc2)c(-c2ccc(Br)cc2)c1C(=O)N1CCCCC1`, the Activity is 63.3%.

On to `Nc1[nH]c(C(=O)c2ccccc2)c(-c2ccccc2Br)c1C(=O)c1cccs1`, for which the Activity is 59.8%.

Turning to `Cc1ccccc1-c1c(C(=O)c2ccccc2)[nH]c(N)c1C(=O)NCCc1c[nH]c2ccccc12`, the Activity was 62.5%.

With `Nc1[nH]c(C(=O)c2ccccc2)c(-c2ccncc2)c1C(=O)NC1CC1`, the Activity was found to be 91%.

Regarding `Nc1[nH]c(C(=O)c2ccc(Br)cc2)c(-c2ccc3c(c2)OCO3)c1C(=O)NCCc1c[nH]c2ccccc12`, the Activity was 75.9%.

As to `Cc1cc(C)cc(-c2c(C(=O)c3ccccc3)[nH]c(N)c2C(=O)NCCc2c[nH]c3ccccc23)c1`, the Activity is -47.3%.

Consider `Nc1[nH]c2ccccc2c1C(=O)NC1CC1`, for which the Activity came to 126%.

Take `Nc1[nH]c(C(=O)c2ccccc2)c(-c2ccccc2C(F)(F)F)c1C(=O)NCc1cccc2ccccc12`: the Activity was 85%.

`CC(C)(C)C(=O)c1c(N)[nH]c(C(=O)c2ccccc2)c1-c1ccc(Cl)cc1`: the Activity was 94.5%.

For `CCCCNC(=O)c1c(N)[nH]c(C(=O)c2ccc(F)cc2)c1-c1ccc(Cl)cc1C`, the Activity amounted to 107%.

Turning to `Nc1[nH]c2ccccc2c1C(=O)NCCc1ccc(Cl)cc1Cl`, the Activity is 104%.

Take `NC(=O)c1c(N)[nH]c(C(=O)c2ccccc2)c1-c1ccc2ccccc2c1`: the Activity was 79.1%.

In the case of `COc1ccc(-c2c(C(=O)c3ccccc3)[nH]c(N)c2C(=O)NCc2ccccc2)cc1OC`, the Activity worked out at 90.7%.

Regarding `Cc1ccc([C@H](C)NC(=O)c2c(N)[nH]c(C(=O)c3ccccc3)c2-c2cc(Cl)cc(Cl)c2)cc1`, the Activity is 77.3%.

Turning to `Nc1[nH]c(C(=O)c2ccccc2)c(-c2ccc(Cl)cc2)c1C(=O)c1c[nH]c2cc(F)ccc12`, the Activity is 86.5 to 87.5%.

On to `Nc1[nH]c(C(=O)c2ccccc2)c(-c2ccccc2C(F)(F)F)c1C(=O)NCCc1c[nH]c2ccccc12`, for which the Activity was 45.5%.

Take `Nc1[nH]c(C(=O)c2ccccc2)c(-c2ccc3ccccc3c2)c1C(=O)NCCc1ccc(Cl)cc1`: the Activity was determined as 80.6%.

Turning to `Nc1[nH]c(C(=O)c2ccccc2)c(-c2ccc(Br)cc2)c1C(=O)c1ccc(Br)cc1`, the Activity stood at 62.2%.

As to `Nc1[nH]c(C(=O)c2ccccc2)c(-c2cccc3ccccc23)c1C(=O)c1c(-c2ccccc2)[nH]c2ccccc12`, the Activity turned out to be 89.9%.

`Nc1[nH]c(C(=O)c2ccccc2)c(-c2ccc3ccccc3c2)c1C(=O)NC1CC1`: the Activity is 83.5%.

For the compound `Nc1[nH]c(C(=O)c2ccccc2)c(-c2cccc3ccccc23)c1C(=O)c1cccs1`, the Activity is 73.7%.

Take `Nc1[nH]c2cc(C(F)(F)F)ccc2c1C(=O)NC1CCCCC1`: the Activity came to 125%.

Regarding `COc1ccc(C(=O)c2[nH]c(N)c(C(=O)NCCc3c[nH]c4ccccc34)c2-c2ccccc2C(F)(F)F)cc1`, the Activity came out at 97.2%.

Regarding `Nc1[nH]c(C(=O)c2ccccc2)c(-c2cccnc2)c1C(=O)NCCc1c[nH]c2ccccc12`, the Activity worked out at 82.5%.

`COc1ccc(C(=O)c2[nH]c(N)c(C(N)=O)c2-c2ccc(O)c(OC)c2)cc1`: the Activity is 67.1%.

With `Nc1[nH]c(C(=O)c2ccccc2)c(-c2ccc(Br)cc2)c1C(=O)NC1CC1`, the Activity was 94.3%.

`Nc1[nH]c(C(=O)c2ccccc2)c(-c2ccccc2)c1C(=O)NCCc1c[nH]c2ccccc12`: the Activity came out at 63.2%.

As to `COc1ccc(-c2c(C(=O)c3ccccc3)[nH]c(N)c2C(=O)c2ccccc2)cc1OC`, the Activity was in the range of 97.9 to 105%.

`CC(C)(C)C(=O)c1c(N)[nH]c(C(=O)c2ccccc2)c1-c1ccc([N+](=O)[O-])cc1`: the Activity turned out to be 110%.

For the compound `Nc1[nH]c(C(=O)c2ccccc2)c(-c2c(F)cccc2Cl)c1C(=O)NCCc1c[nH]c2ccccc12`, the Activity came out at 92.7%.

On to `Nc1[nH]c(C(=O)c2ccccc2)c(-c2ccc(Br)cc2)c1C(=O)c1cccs1`, for which the Activity stood at 81.3%.

With `CC(C)(C)C(=O)c1c(N)[nH]c(C(=O)c2ccccc2)c1-c1ccc(C(F)(F)F)cc1`, the Activity was determined as 86.9%.

Regarding `COCCNC(=O)c1c(N)[nH]c(C(=O)c2ccc(Br)cc2)c1-c1ccc(Br)cc1`, the Activity worked out at 103%.

As to `Nc1[nH]c(C(=O)c2ccccc2)c(-c2ccc(Cl)c(Cl)c2)c1C(=O)NCCc1c[nH]c2ccccc12`, the Activity came out at 36.8%.

`Nc1[nH]c(C(=O)c2ccccc2)c(-c2cccnc2)c1C(=O)NCCc1ccc(Cl)cc1Cl`: the Activity is 99.9%.

As for `NC(=O)c1c(N)[nH]c(C(=O)c2ccccc2)c1-c1ccccn1`, the Activity worked out at 82.1%.

`Nc1[nH]c(C(=O)c2ccc(Br)cc2)c(-c2ccc(Br)cc2)c1C(=O)NCc1cccc2ccccc12`: the Activity was 77.6%.

With `CC(C)(C)C(=O)c1c(N)[nH]c(C(=O)c2ccccc2)c1-c1cc2ccccc2nc1Cl`, the Activity came out at 104%.

Take `Nc1[nH]c(C(=O)c2ccccc2)c(-c2ccccn2)c1C(=O)NCCCCl`: the Activity was determined as 92.1%.

With `Nc1[nH]c2cc(Cl)ccc2c1C(=O)N1CCOCC1`, the Activity is 107%.

With `COc1ccc(C(=O)c2[nH]c(N)c(C(=O)NCCc3c[nH]c4ccccc34)c2-c2ccc(Cl)cc2Cl)cc1`, the Activity amounted to 64.5%.

As to `CCCCNC(=O)c1c(N)[nH]c(C(=O)c2ccccc2)c1-c1ccc(Cl)cc1`, the Activity was 104%.

Turning to `Nc1[nH]c(C(=O)c2ccccc2)c(-c2ccc(F)cc2)c1C(=O)NCCc1c[nH]c2ccccc12`, the Activity came out at 59.6%.

Regarding `Nc1[nH]c(C(=O)c2ccccc2)c(-c2ccccc2Br)c1C(=O)NCCc1c[nH]c2ccccc12`, the Activity turned out to be 61.9%.

On to `Nc1[nH]c(C(=O)c2ccc(Br)cc2)c(-c2ccc(Cl)c(Cl)c2)c1C(=O)NCCc1c[nH]c2ccccc12`, for which the Activity is 50%.

Consider `COC(=O)c1c(N)[nH]c(C(=O)c2ccccc2)c1-c1ccccc1Br`, for which the Activity was found to be 74.8%.

Consider `COc1ccc(C(=O)c2[nH]c(N)c(C(=O)NCCc3c[nH]c4ccccc34)c2-c2ccc(Br)cc2)cc1`, for which the Activity was 40.1%.

As to `Cc1ccc(-c2c(C(=O)c3ccccc3)[nH]c(N)c2C(=O)NCc2ccc(Cl)cc2)cc1`, the Activity was determined as 94.4%.

For `COc1cc(-c2c(C(=O)c3ccccc3)[nH]c(N)c2C(N)=O)ccc1F`, the Activity turned out to be 110%.

In the case of `NC(=O)c1c(N)[nH]c(C(=O)c2ccccc2)c1-c1ccccc1Cl`, the Activity stood at 114%.

Consider `N#Cc1c(N)[nH]c(C(=O)c2ccccc2)c1-c1ccc(Cl)cc1`, for which the Activity stood at 92.2%.

On to `Nc1[nH]c(C(=O)c2ccccc2)c(-c2ccc(C(F)(F)F)cc2)c1C(=O)NCc1ccc(Cl)cc1Cl`, for which the Activity stood at 74.7%.

For `Nc1[nH]c(C(=O)c2ccccc2)c(-c2cccc3ccccc23)c1C(=O)NCc1ccccc1`, the Activity came to 92.5%.

In the case of `Nc1[nH]c(C(=O)c2ccccc2)c(-c2cccc3ccccc23)c1C(=O)NCc1ccc(F)c(F)c1`, the Activity stood at 62.2%.

For the compound `Nc1[nH]c(C(=O)c2ccccc2)c(-c2ccncc2)c1C(=O)NCCc1c[nH]c2ccccc12`, the Activity was 106%.

For the compound `COc1ccccc1CCNC(=O)c1c(N)[nH]c(C(=O)c2ccccc2)c1-c1ccc(Cl)cc1Cl`, the Activity was determined as 91.7%.

In the case of `Nc1[nH]c(C(=O)c2ccccc2)c(-c2ccc(Cl)cc2Cl)c1C(=O)NCCc1c[nH]c2ccccc12`, the Activity was determined as 22.8%.

With `COc1ccc(CNC(=O)c2c(N)[nH]c(C(=O)c3ccccc3)c2-c2ccc3ccccc3c2)cc1OC`, the Activity was determined as 120%.

In the case of `Nc1[nH]c(C(=O)c2ccccc2)c(-c2ccc(C(F)(F)F)cc2)c1C(=O)NCCc1c[nH]c2ccccc12`, the Activity stood at 43.5%.

Regarding `Nc1[nH]c(C(=O)c2ccc(Cl)cc2)c(-c2ccc(Br)cc2)c1C(=O)NCc1ccc(Cl)cc1Cl`, the Activity was found to be 105%.

In the case of `COc1ccc(C(=O)c2[nH]c(N)c(C(=O)NCCc3c[nH]c4ccccc34)c2-c2ccc(OC)c(OC)c2)cc1`, the Activity came out at 70.3%.

Regarding `CC(C)(C)C(=O)c1c(N)[nH]c(C(=O)c2ccccc2)c1-c1ccc(Cl)cc1Cl`, the Activity is 79.9%.

`Nc1[nH]c(C(=O)c2ccccc2)c(-c2ccc3ccccc3c2)c1C(=O)NCc1ccc(F)cc1`: the Activity stood at 86%.

Consider `Nc1[nH]c(C(=O)c2ccccc2)c(-c2ccc(Br)cc2)c1C(=O)NCCCN1CCOCC1`, for which the Activity stood at 104%.

As for `Nc1[nH]c(C(=O)c2ccc(Br)cc2)c(-c2ccc(Br)cc2)c1C(=O)NC1CC1`, the Activity was determined as 95%.

For the origin of these results see ChEMBL document CHEMBL4130408, “Photoactivation provides a mechanistic explanation for pan-assay interference behaviour of 2-aminopyrroles in lipoxygenase inhibition” (Eur J Med Chem, 2017).
